In ChEMBL document CHEMBL1125383, “Benzazepinone calcium channel blockers. 4. Structure-activity overview and intracellular binding site” (J Med Chem, 1992):

Tests used:
[1] = target: T1, Voltage-gated L-type calcium channel (Rattus norvegicus, UniProt P22002+Q02485+P27732); test: Percentage decrease in blood pressure at a dose of 135 uM/kg for 6-12 hr in spontaneously hypertensive rats.; format: functional, tissue-based
In short: (§1)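 Spontaneously hypertensive rats, n = 5, given 135 µmol/kg orally; systolic pressure recorded directly; maximum percent fall from predrug control noted within 0-6, 6-12 and 12-18 h windows after dosing; mean of five rats.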

[2] = Concentration required to cause 50% relaxation of maximal contraction in circumferential rabbit aorta strips in response to KCl (100 mM); format: functional, tissue-based, Oryctolagus cuniculus; details: Oryctolagus cuniculus, Aorta
[3] = target: T1, Voltage-gated L-type calcium channel; test: Percentage decrease in blood pressure at a dose of 135 uM/kg for 0-6 hr in spontaneously hypertensive rats.; format: functional, tissue-based; in short: as §1
[4] = target: T1, Voltage-gated L-type calcium channel; test: Percentage decrease in blood pressure at a dose of 135 uM/kg for 12-18 hr in spontaneously hypertensive rats.; format: functional, tissue-based; in short: as §1
[5] = target: T1, Voltage-gated L-type calcium channel; test: Percentage decrease in blood pressure at a dose of 135 uM/kg for 0-6 h in spontaneously hypertensive rats.; format: functional, tissue-based; in short: as §1
[6] = Partition coefficient (logP); format: physicochemical; details: octanol/water
[7] = target: T1, Voltage-gated L-type calcium channel; test: Percentage decrease in blood pressure at a dose of 270 umol/kg for 12-18 h in spontaneously hypertensive rats.; format: functional, tissue-based
In short: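 Spontaneously hypertensive rats, n = 5, dosed orally at 270 µmol/kg; systolic pressure recorded directly; maximum percent fall from predrug control within the 12-18 h window after dosing; mean of five rats.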

Structure (SMILES) | Decrease in blood pressure [1] [%] | IC50 [2] [nM] | Decrease in blood pressure [3] [%] | Decrease in blood pressure [4] [%] | Decrease in blood pressure [5] [%] | logP [6] | Decrease in blood pressure [7] [%]
COc1ccc([C@@H]2Cc3c(cccc3C(F)(F)F)N(CCN(C)C(C)=O)C(=O)[C@@H]2OC(C)=O)cc1 | 1 | 4500 | 2 | 5 |  |  | 
COc1ccc([C@@H]2Cc3ccccc3N(CCN(C)C)C(=O)[C@@H]2C)cc1 | 4 | 1100 |  | 8 | 6 | 2.5 | 
COc1ccc([C@@H]2Cc3cc(SC(C)(C)C)ccc3N(CCN(C)C)C(=O)[C@@H]2OC(C)=O)cc1 | 11 | 9000 |  | 14 | 10 | 3.6 | 
COc1ccc([C@@H]2Cc3cc(OCc4ccccc4)ccc3N(CCN(C)C)C(=O)[C@@H]2OC(C)=O)cc1 | 10 | 730 |  | 11 | 8 | 3.4 | 
COc1ccc([C@@H]2Cc3cc(Oc4ccccc4)ccc3N(CCN(C)C)C(=O)[C@@H]2OC(C)=O)cc1 | 12 | 440 |  | 16 | 16 | 3.1 | 
COc1ccc([C@@H]2Cc3c(C#N)cccc3N(CCN(C)C)C(=O)[C@@H]2OC(C)=O)cc1 | 7 | 120 |  | 9 | 9 | 1.3 | 
COc1ccc([C@@H]2Cc3c(cccc3[N+](=O)[O-])N(CCN(C)C)C(=O)[C@@H]2OC(C)=O)cc1 | 12 | 370 |  | 14 | 16 | 1.7 | 
COc1ccc([C@@H]2Cc3c(cccc3C(F)(F)F)N(CCN(C)C)C(=O)[C@@H]2Cc2ccccc2)cc1 | 8 | 790 |  | 6 | 14 | 5.2 | 
COc1ccc([C@@H]2Cc3cc(SC)ccc3N(CCN(C)C)C(=O)[C@@H]2OC(C)=O)cc1 | 20 | 600 |  | 21 | 19 | 2 | 
CNC(=O)Oc1ccc2c(c1)C[C@@H](c1ccc(OC)cc1)[C@@H](OC(C)=O)C(=O)N2CCN(C)C | 10 | 310 |  | 12 | 7 | 0.31 | 
COc1ccc([C@@H]2Cc3cc(C(F)(F)F)ccc3N(CCN(C)C)C(=O)[C@@H]2SC(C)=O)cc1 | 18 | 68 |  | 23 | 13 | 3.4 | 
COc1ccc([C@@H]2Cc3cc(Cl)ccc3N(CCN(C)C)C(=O)[C@@H]2OC(C)=O)cc1 | 14 |  |  |  | 13 | 2.2 | 18
COc1ccc([C@@H]2Cc3c(C)cccc3N(CCN(C)C)C(=O)[C@@H]2OC(C)=O)cc1 | 10 | 2500 |  | 12 | 6 | 1.7 | 
COc1ccc([C@@H]2Cc3c(OC)cccc3N(CCN(C)C)C(=O)[C@@H]2C)cc1 | 10 | 420 |  | 8 | 7 | 2.6 | 
COc1ccc([C@@H]2Cc3cc(Sc4ccccc4)ccc3N(CCN(C)C)C(=O)[C@@H]2OC(C)=O)cc1 | 17 | 690 |  | 19 | 15 | 3.8 | 
COc1ccc([C@@H]2Cc3c(ccc(Br)c3OC)N(CCN(C)C)C(=O)[C@@H]2OC(C)=O)cc1 | 12 | 580 |  | 11 | 18 | 2.4 | 
COc1ccc([C@H]2CC(=O)N(CCN(C)C)c3cccc(C(F)(F)F)c3C2)cc1 | 3 | 1100 |  | 3 | 2 | 3.1 | 
COc1ccc([C@@H]2Cc3c(ccc(Br)c3OC)N(CCN(C)C)C(=O)[C@@H]2C)cc1 | 12 | 85 |  | 14 | 9 | 3.4 | 
COc1ccc([C@@H]2Cc3c(C(=O)O)cccc3N(CCN(C)C)C(=O)[C@@H]2OC(C)=O)cc1 | 9 | > 30000 |  | 10 | 8 | -4.1 | 
COc1ccc([C@@H]2Cc3cc(C(F)(F)F)ccc3N(CCN(C)C)C(=O)[C@@H]2NC(C)=O)cc1 | 12 | 9200 |  | 10 | 12 | 1.6 | 
CC[C@H]1C(=O)N(CCN(C)C)c2cccc(C(F)(F)F)c2C[C@H]1c1ccc(OC)cc1 | 19 | 12 |  | 15 | 21 | 4.3 | 
COc1ccc([C@@H]2Cc3c(C(=O)OCc4ccccc4)cccc3N(CCN(C)C)C(=O)[C@@H]2OC(C)=O)cc1 | 8 | 3500 |  | 8 | 4 | 3.3 | 
